Reference: article PMC10583827 (RSC Medicinal Chemistry, 2023)
Several values for one entry are separate records, joined by “and”; a condition that tells them apart may be missing. Equal entries are not always repeated. Entries after “also recorded” stand apart in the source; their conditions may differ.

What was measured:
[1] = test system: L. major strain IR173 amastigotes; assay: Intramacrophage antileishmanial assay; type: cell-based, Leishmania major; conditions: activity retained 72 hours post macrophage lysis
Cyclic voltammetry = type: physicochemical; conditions: acetonitrile; for ipa/ipc, ratio of anodic to cathodic current / ΔEp, wave potential separation (Epa − Epc): scan rate 100 mV s−1; for E1/2, half wave potential (E1/2 = (Epa + Epc)/2) / Epa, anodic wave potential / Epc, cathodic wave potential: scan rate 100 mV s−1, V vs. Ag/AgCl
Outline: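 Test compound at 0.5 mM in anhydrous acetonitrile with 0.1 M […] as background electrolyte. Three-electrode cell: glassy carbon working, Pt wire counter, Ag/AgCl reference. Scanned from −1.7 to +1.0 V at 100 mV s−1 with a 20 mV E step, 6 cycles per compound, at 25 °C. Half-wave potentials were taken from the voltammograms.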

[2] = test system: L. donovani strain 9515 amastigotes; assay: Intramacrophage antileishmanial assay; type: cell-based, Leishmania donovani; conditions: antimonial-resistant L. donovani; activity retained 72 hours post lysis
[3] = Host macrophage cytotoxicity, resazurin assay; type: cell-based; conditions: human, PMA-differentiated THP-1 cells (macrophages)
Vero cells = assay: General/basal cytotoxicity, resazurin assay
[4] = historical data ref 35; cited from earlier work
[5] = test system: T. cruzi strain CL trypomastigotes; assay: T. cruzi antitrypomastigote assay; type: cell-based, Trypanosoma cruzi; conditions: >10 = did not qualify at 10 μM screen
[6] = test system: L. major strain IR173 promastigotes; assay: Leishmania antipromastigote assay; type: cell-based; conditions: read-out: Anti-promastigote activity IC50

Row | SMILES | ipa/ipc, ratio of anodic to cathodic current (Cyclic voltammetry) | ΔEp, wave potential separation (Epa − Epc) (Cyclic voltammetry) | E1/2, half wave potential (E1/2 = (Epa + Epc)/2) (Cyclic voltammetry) | Epa, anodic wave potential (Cyclic voltammetry) | Epc, cathodic wave potential (Cyclic voltammetry) | Anti-trypomastigote activity IC50 [5] | IC50 [6] | Cidal anti-amastigote activity against L. major [1] | Cidal anti-amastigote activity against L. donovani [2] | IC50 at 72 h [3] | Toxicity to mammalian cells, class in words (Vero cells) | E1/2, half wave potential [4] | General cytotoxicity Vero IC50 (Vero cells; Vero cells, 48 h, mean ± SD)
1 | O=[N+]([O-])c1ccc(/C=N/N=C/c2ccccc2)s1 [1b, (1E,2E)-1-Benzylidene-2-[(5-nitrothiophen-2-yl)methylene]hydrazine] | 1.032 | 0.22 V | −0.95 V | −0.84 V | −1.06 V |  |  |  | cidal | > 100 µM | moderate toxicity |  | 
2 | CC1CS(=O)(=O)CCN1/N=C/c1ccc([N+](=O)[O-])o1 (stereo not drawn) [NTX, Nifurtimox] |  |  |  |  |  |  |  |  |  |  |  | −0.88 V and −0.88 ^g V | 
3 | O=[N+]([O-])c1ccc(/C=N/N=C/c2ccc(F)cc2)s1 [2b, (1E,2E)-1-(4-Fluorobenzylidene)-2-[(5-nitrothiophen-2-yl)methylene]hydrazine] | 1.022 | 0.22 V | −0.89 V | −0.78 V | −1.00 V |  |  |  |  | > 100 µM | low toxicity |  | 
4 | O=[N+]([O-])c1ccc(/C=N/N=C/c2ccc(O)cc2)s1 [8b, 4-(E)-(E)-[(5-Nitrothiophen-2-yl)methylene]hydrazonomethylphenol] | 1.002 | 0.24 V | −0.94 V | −0.82 V | −1.06 V |  |  |  | cidal |  | moderate toxicity |  | 
5 | O=[N+]([O-])c1ccc(/C=N/N=C/c2ccco2)cc1 [compound 12, (E)-1-(Furan-2-ylmethylene)-2-[(E)-4-nitrobenzylidene]hydrazine] |  |  |  |  |  | complete loss |  |  |  |  |  |  | complete loss
6 | O=[N+]([O-])c1ccc(/C=N/N=C/c2ccc(OCc3ccccc3)cc2)s1 [7b, (1E,2E)-1-[4-(Benzyloxy)benzylidene]-2-[(5-nitrothiophen-2-yl)methylene]hydrazine] |  |  |  |  |  |  |  |  |  | > 100 µM | low toxicity |  | 
7 | C[C@@H]1[C@H](O)[C@@H](C)/C=C/C=C/C=C/C=C/C=C/C=C/C=C/[C@H](O[C@@H]2O[C@H](C)[C@@H](O)[C@H](N)[C@@H]2O)C[C@@H]2O[C@](O)(C[C@@H](O)C[C@@H](O)[C@H](O)CC[C@@H](O)C[C@@H](O)CC(=O)O[C@H]1C)C[C@H](O)[C@H]2C(=O)O [AmB, amphotericin B] |  |  |  |  |  |  | 0.03 ± 0.01 µM |  |  |  |  |  | 

Further lines, with some results ahead:

Row | ipa/ipc, ratio of anodic to cathodic current (Cyclic voltammetry) | ΔEp, wave potential separation (Epa − Epc) (Cyclic voltammetry) | E1/2, half wave potential (E1/2 = (Epa + Epc)/2) (Cyclic voltammetry) | Epa, anodic wave potential (Cyclic voltammetry) | Epc, cathodic wave potential (Cyclic voltammetry) | Anti-trypomastigote activity IC50 [5] | IC50 [6] | SMILES | Cidal anti-amastigote activity against L. major [1] | Cidal anti-amastigote activity against L. donovani [2] | IC50 at 72 h [3] | Toxicity to mammalian cells, class in words (Vero cells) | E1/2, half wave potential [4] | General cytotoxicity Vero IC50 (Vero cells; Vero cells, 48 h, mean ± SD)
8 | 0.990 | 0.28 V | −0.92 V | −0.78 V | −1.06 V |  |  | O=[N+]([O-])c1ccc(/C=N/N=C/c2ccc(F)cc2)o1 [2a, (1E,2E)-1-(4-Fluorobenzylidene)-2-[(5-nitrofuran-2-yl)methylene]hydrazine] | cidal |  |  |  |  | 
9 | 0.965 | 0.34 V | −0.85 V | −0.68 V | −1.02 V |  |  | COc1ccc(/C=N/N=C/c2ccc([N+](=O)[O-])o2)cc1 [6a, (1E,2E)-1-(4-Methoxybenzylidene)-2-[(5-nitrofuran-2-yl)methylene]hydrazine] |  | cidal | > 100 µM |  |  | 
10 | 0.891 | 0.26 V | −0.93 V | −0.80 V | −1.06 V |  |  | O=[N+]([O-])c1ccc(/C=N/N=C/c2ccc(Br)cc2)o1 [4a, (1E,2E)-1-(4-Bromobenzylidene)-2-[(5-nitrofuran-2-yl)methylene]hydrazine] | cidal | cidal | > 100 µM | low toxicity; also recorded: non-toxic |  | 
11 | 0.963 | 0.22 V | −0.95 V | −0.84 V | −1.06 V |  |  | O=[N+]([O-])c1ccc(/C=N/N=C/c2ccc([N+](=O)[O-])o2)cc1 [9a, (1E,2E)-1-(4-Nitrobenzylidene)-2-[(5-nitrofuran-2-yl)methylene]hydrazine] | cidal | cidal |  |  |  | 
12 | 0.967 | 0.28 V | −0.94 V | −0.80 V | −1.08 V |  |  | O=[N+]([O-])c1ccc(/C=N/N=C/c2ccc(Cl)cc2)o1 [3a, (1E,2E)-1-(4-Chlorobenzylidene)-2-[(5-nitrofuran-2-yl)methylene]hydrazine] | cidal |  | > 100 µM | low toxicity; also recorded: non-toxic |  | 
13 | 1.007 | 0.24 V | −0.94 V | −0.82 V | −1.06 V |  |  | Cc1ccc(/C=N/N=C/c2ccc([N+](=O)[O-])o2)cc1 [5a, (1E,2E)-1-(4-Methylbenzylidene)-2-[(5-nitrofuran-2-yl)methylene]hydrazine] |  |  | > 100 µM | low toxicity |  | 
14 |  | 0.26 V | −0.91 V | −0.78 V | −1.04 V |  |  | O=[N+]([O-])c1ccc(/C=N/N=C/c2ccc(OCc3ccccc3)cc2)o1 [7a, (1E,2E)-1-[4-(Benzyloxy)benzylidene]-2-[(5-nitrofuran-2-yl)methylene]hydrazine] |  |  | > 100 µM | low toxicity |  | 
